Data on 167 variants can be found in the RNAGym collection of RNA variant scans (doi:10.1126/science.aae0568).

B1: tRNA (parent)
chain: GUUCCGUUGGCGUAAUGGUAACGCGUCUCCCUCCUAAGGAGAAGACUGCGGGUUCGAGUCCCGUACGGAACG

Fewer inactive variants are shown than the library holds.

In the data set the parent is B1. As to the kind of experiment: yeast fitness relative to wild type (ratio to wild type); higher = fitter; tRNA-Arg(CCU), competitive growth, 37 C, YPD. A digest of the protocol:
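Changes in genotype frequencies gave Darwinian fitness relative to wild type. Frequencies were read by 100-nucleotide paired-end sequencing of gene amplicons before and after pooled Saccharomyces cerevisiae strains, carrying tRNA-Arg(CCU) gene variants at the native locus, were competed in YPD at 37°C for 24 hours in six replicates. A genotype was kept only with ≥ 100 starting reads, and estimates < 0.5 were set to 0.5.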
As for G9C A14U C24G U35G G50C, the yeast fitness is no more than 0.5.

For G9A C27U A36G, the yeast fitness came to 0.59.

Regarding G9A A43U G56C, the yeast fitness was 0.536.

Turning to G9A C46G, the yeast fitness was found to be 0.993.

Consider G9A U19G C31G, for which the yeast fitness was no more than 0.5.

For the variant G9A A21C C27A A37G A45C, the yeast fitness was no more than 0.5.

Turning to G9A U16C A20G A42G, the yeast fitness was no more than 0.5.

With G9C A43G G68A, the yeast fitness is no more than 0.5.

Take G9A C24U A40U A57C: the yeast fitness was no more than 0.5.

For the variant G9A G17C A45U A65C, the yeast fitness stood at 0.583.

G9A G52A C61U A69C: the yeast fitness was no more than 0.5.

Turning to G9A C22U U26A A43U A65U, the yeast fitness is no more than 0.5.

In the case of G9C A21C C29U, the yeast fitness was no more than 0.5.

Regarding G9A U26A G56A G67A, the yeast fitness is no more than 0.5.

In the case of G9C A14G G52C C60A, the yeast fitness is no more than 0.5.

On to G9A C55G U64A, for which the yeast fitness was no more than 0.5.

As to G9C A15C U35C U59A, the yeast fitness amounted to 0.605.

Regarding G9C A20C C66A, the yeast fitness stood at 0.601.

Consider G9C A20G U35C A36G G58A G67A, for which the yeast fitness was no more than 0.5.

For the variant G9A U16C A20C A40G C55U, the yeast fitness is no more than 0.5.

For G9C A15U U28G C55G A69U, the yeast fitness was determined as 0.599.

With G9C A15G A21U G56A A57G G67A, the yeast fitness was found to be 0.593.

On to G9A C31U A40C C66A, for which the yeast fitness was no more than 0.5.

Take G9A G48A G68C: the yeast fitness turned out to be 0.984.

As for G9A C22A U53A A57G, the yeast fitness turned out to be 0.554.

Consider G9A U47C G48C U59A C66A A69C, for which the yeast fitness was no more than 0.5.

In the case of G9A C11U A36C A57G G68C, the yeast fitness is no more than 0.5.

Regarding G9A C24A C55A, the yeast fitness was no more than 0.5.

With G9A G10A C31G G52A C62A, the yeast fitness is no more than 0.5.

Regarding G9A C30G, the yeast fitness was 0.707.

G9A C30A: the yeast fitness came out at 0.964.

For the variant G9A C30U, the yeast fitness turned out to be 0.888.

For G9A G10C G25C C33U C62A C66U, the yeast fitness is no more than 0.5.

In the case of G9C A15G A21G C49G C60A, the yeast fitness is no more than 0.5.

On to G9A U35C A42U, for which the yeast fitness is no more than 0.5.

In the case of G9A C29A A42C C55U, the yeast fitness is no more than 0.5.

For the variant G9A C22U C30G C61U A70U, the yeast fitness was no more than 0.5.

On to G9A G25C A42C, for which the yeast fitness was determined as 1.

For the variant G9A U53A A65C A70C, the yeast fitness was no more than 0.5.

G9C A14G: the yeast fitness worked out at 0.579.

Consider G9A A45U U64C, for which the yeast fitness amounted to 0.57.

With G9A G56A C62U G67A, the yeast fitness amounted to 0.525.

In the case of G9A A65C, the yeast fitness was found to be 0.93.

For the variant G9A U28C, the yeast fitness is 0.855.

For the variant G9A U16C C29G C31A C33G G41A A43G, the yeast fitness was no more than 0.5.

For G9A G25C C30U A57G, the yeast fitness was found to be 0.526.

Regarding G9A C29A A37G G58A, the yeast fitness stood at 0.571.

Take G9A A45C C49U: the yeast fitness came to 0.643.

For the variant G9C A14U A42G, the yeast fitness is no more than 0.5.

Regarding G9C A40U C66U, the yeast fitness is 0.622.

As to G9A C33U A36U U59A, the yeast fitness is no more than 0.5.

In the case of G9C A37G G68A, the yeast fitness was no more than 0.5.

As for G9A C11A G38C A40C, the yeast fitness is no more than 0.5.

For G9A G10A A21G G56A A65U, the yeast fitness is no more than 0.5.

As to G9A C22U, the yeast fitness was 1.04.

As to G9A C22A, the yeast fitness worked out at 0.919.

G9A C22G: the yeast fitness came to 0.869.

Take G9A C49U C55A: the yeast fitness is no more than 0.5.

On to G9C A20U U28A, for which the yeast fitness worked out at 0.535.

For G9A A40U C62G, the yeast fitness came out at 0.593.

Turning to G9A U19C A43U, the yeast fitness was 0.713.

For the variant G9A C11G U19C G67A, the yeast fitness is no more than 0.5.

Consider G9A C34A A45C, for which the yeast fitness stood at 0.541.

Turning to G9A C24G G41C U53C G58U, the yeast fitness was no more than 0.5.

For G9A U28C G44A G51C G58C, the yeast fitness is 0.51.

Take G9A A37C C62G: the yeast fitness was no more than 0.5.

For the variant G9A C11A C22G U35C, the yeast fitness is no more than 0.5.

Consider G9C C11A A40C, for which the yeast fitness was 0.671.

Take G9A A21G C61U A65U: the yeast fitness was no more than 0.5.

Consider G9A A45C, for which the yeast fitness came to 0.971.

With G9C A36U C60G G63C, the yeast fitness is no more than 0.5.

Turning to G9C A45G, the yeast fitness is 0.78.

Regarding G9A C31A A43U C61A, the yeast fitness was no more than 0.5.

For the variant G9C A36C C49G A65G, the yeast fitness is 0.681.

On to G9A C49U A69U, for which the yeast fitness was determined as 0.785.

In the case of G9A C22U C30U, the yeast fitness amounted to 0.519.

Consider G9A U19A U26A C34U, for which the yeast fitness is no more than 0.5.

For G9A G38A A69C, the yeast fitness was found to be 0.724.

With G9A C31A A42C A57G, the yeast fitness worked out at 0.522.

Consider G9A C34A G58A A70C, for which the yeast fitness was no more than 0.5.

G9A U47G: the yeast fitness worked out at 0.626.

Take G9A U47C: the yeast fitness came to 0.909.

With G9A C27A A42C C49G G51C C55G C66U, the yeast fitness was no more than 0.5.

In the case of G9C A14U C27G C29U C46U C60G, the yeast fitness is 0.596.

With G9A C33U A42C A69U, the yeast fitness was no more than 0.5.

G9A A37C A65C: the yeast fitness amounted to 0.56.

As to G9A U28G A40C A42G, the yeast fitness amounted to 0.76.

For G9C A14U G48C A69U, the yeast fitness was no more than 0.5.

Turning to G9A C31U C49U A69C, the yeast fitness is no more than 0.5.

G9C A20G A42U G44C G50C: the yeast fitness is no more than 0.5.

As to G9A C24U A65C, the yeast fitness came out at 0.536.

As to G9C A15U U16C A36U A69C, the yeast fitness was no more than 0.5.

Take G9A C27G A37G U53A: the yeast fitness is no more than 0.5.

Consider G9A G10C G17A G25A C31U, for which the yeast fitness was no more than 0.5.

For G9A C30G C31G U32A C66U, the yeast fitness is no more than 0.5.

In the case of G9C A20U, the yeast fitness turned out to be 0.667.

G9C A20G: the yeast fitness came out at 0.668.

On to G9A A57C, for which the yeast fitness is 0.591.

With G9C A15G, the yeast fitness is 0.633.

Take G9A G67U: the yeast fitness was found to be 0.863.

G9A C11G G50A G51A: the yeast fitness is no more than 0.5.

Take G9C A20C G67C: the yeast fitness stood at 0.537.

In the case of G9C A14C G44C U47C A57C, the yeast fitness was no more than 0.5.

Turning to G9A C46G C49U A69U, the yeast fitness came out at 1.11.

Consider G9A U16A G25C C46G, for which the yeast fitness worked out at 0.588.

For the variant G9A C27G, the yeast fitness was 0.757.

On to G9C A43U, for which the yeast fitness is 0.694.

With G9A G10A C31G G52A, the yeast fitness is 0.531.

For G9A C11U C29G, the yeast fitness is 0.609.

In the case of G9A C11U A36C A57G A65U, the yeast fitness is no more than 0.5.

As to G9A C29U C46U G67C, the yeast fitness amounted to 0.583.

With G9A C33G G44A C49G, the yeast fitness came to 0.607.

Consider G9A U26A A43U A65U, for which the yeast fitness turned out to be 0.562.

G9A U13C A21U A36G A40C A69U: the yeast fitness was no more than 0.5.

For G9C A15U C31U U35C G51C G56A C62G, the yeast fitness was no more than 0.5.

For G9A G39C G44C C55A, the yeast fitness worked out at 0.606.

For G9A C30A A42C, the yeast fitness stood at 0.562.

For the variant G9A A21G U32G G39C G52C, the yeast fitness is no more than 0.5.

For G9A U16A, the yeast fitness worked out at 1.08.

Take G9A U16C: the yeast fitness was 1.05.

Regarding G9A A21C C22A C66U, the yeast fitness was no more than 0.5.

For the variant G9A G51A A57U U59C, the yeast fitness is no more than 0.5.

Turning to G9A U19C C66U, the yeast fitness turned out to be 0.742.

Turning to G9A G38C C66U, the yeast fitness was no more than 0.5.

Turning to G9A C33U A36C A45C G48A C55A, the yeast fitness was no more than 0.5.

With G9A G23C U59A, the yeast fitness was no more than 0.5.

Turning to G9A U26G A69G A70C, the yeast fitness was no more than 0.5.

Regarding G9A A21U G48C C55A C66G G67C, the yeast fitness was no more than 0.5.

Consider G9C A20G A36U, for which the yeast fitness is no more than 0.5.

G9A C24U U26G: the yeast fitness came to 0.569.

For the variant G9A C11U C29A U53G, the yeast fitness is no more than 0.5.

Consider G9C A70G, for which the yeast fitness came out at 0.615.

Regarding G9A U26C A36U G39A, the yeast fitness was no more than 0.5.

Take G9A C29G U53G: the yeast fitness was no more than 0.5.

For the variant G9C A21U C27U G44A C66U, the yeast fitness worked out at 0.602.

Take G9C A14G C66U: the yeast fitness is no more than 0.5.

As for G9A U13C C27G U53A C60A A65G, the yeast fitness was no more than 0.5.

For the variant G9A C22A C55U, the yeast fitness came to 0.626.

For G9A A21U C24G U28A C60G A70C, the yeast fitness is no more than 0.5.

Consider G9C A57G U59A, for which the yeast fitness is no more than 0.5.

For the variant G9A U13A A65G C66U, the yeast fitness is no more than 0.5.

Regarding G9A U32G, the yeast fitness is 0.616.

Take G9A C22A A37U C55G: the yeast fitness was no more than 0.5.

For G9A A21C G25C, the yeast fitness stood at 0.565.

Consider G9C A37G C62U, for which the yeast fitness was no more than 0.5.

Regarding G9A U13G A36G, the yeast fitness amounted to 0.574.

As for G9A C11G C24G U32A G50A C61U G63C, the yeast fitness was no more than 0.5.

Consider G9A C34U C61G, for which the yeast fitness came to 0.521.

As for G9A C24A A36C A37G C49A, the yeast fitness was no more than 0.5.

G9A G23C A37G: the yeast fitness was no more than 0.5.

Take G9A G10A C31G G52A C61G: the yeast fitness is no more than 0.5.

On to G9A G18A C24G A45U, for which the yeast fitness was determined as 0.52.

Regarding G9C C11A A15U C24G C33G G38C A43G C60U G63A, the yeast fitness was no more than 0.5.

Take G9A G23C C30G A40U C46U: the yeast fitness came to 0.58.

Take G9A C22G U35C A37U: the yeast fitness was found to be 0.535.

Consider G9A G41A, for which the yeast fitness turned out to be 1.02.

Turning to G9C A14C U16C C27U C29A C33G C66A, the yeast fitness was determined as 0.577.

G9C A37U G52A: the yeast fitness was no more than 0.5.

Turning to G9A A45U G48A G56A, the yeast fitness came to 0.701.

As for G9A G44A G48A G50C, the yeast fitness is no more than 0.5.

Take G9A G48A G50C A65G C66U: the yeast fitness was no more than 0.5.

For the variant G9A C24G C29G G39C C55A, the yeast fitness was no more than 0.5.

G9A U16C G41A G58A: the yeast fitness is no more than 0.5.

With G9A U19G A37C A43U C46G, the yeast fitness is 0.581.

For the variant G9A A36U G51A C61G, the yeast fitness was no more than 0.5.

Consider G9A C34G U53C A57C A69U, for which the yeast fitness is no more than 0.5.

Consider G9A C22G C31U A65C C66A, for which the yeast fitness is no more than 0.5.
